Experimental findings from ChEMBL document CHEMBL2203053, “DNA binding acridine-thiazolidinone agents affecting intracellular glutathione” (Bioorg Med Chem, 2012) are described below.

A word on the IC50: it is the point on the concentration scale where inhibition reaches its midpoint. A word on the Tm: it is the temperature at the midpoint of the melting transition.

The source made the active and inactive calls. No cut-off for these calls is given here.

The test system of data set [1] is L1210. As to the kind of experiment: Cytotoxicity against mouse L1210 cells after 72 hrs by MTT assay. Type of data set: functional, cell-based. The following applies: L1210, 72 h. A digest of the protocol: (§1)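 HL-60, L1210 and A2780 cells were grown in RPMI 1640 with 10% FBS, penicillin and streptomycin at 37 °C, 5% CO₂; HL-60 and A2780 medium also had 2 mM glutamine. Cells were exposed to 0–30 µM for 48 or 72 h. Viability was read by MTT microculture tetrazolium assay and IC50 was determined.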
A general note: Formazan colour is commonly taken as a measure of viable cells.

The subject of data set [2] is HL-60. The data set can be described thus: Decrease in intracellular glutathione level in human HL60 cells at 2 uM after 24 hrs by spectrophotometric analysis. It is filed as functional, cell-based.
Data set [3] has as its system Nucleic Acid. As to the kind of experiment: Binding affinity to calf thymus DNA assessed as bathochromic shift at 25 uM by UV-visible spectrophotometry. Type of data set: nucleic-acid assay. The following applies: Bos taurus. A digest of the protocol: (§2)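 Absorption spectra were taken in 0.01 M Tris buffer, pH 7.4. Compounds were diluted from DMSO stock to a final 25 µM. Sonicated calf thymus DNA in TE buffer was added at 0–30 µM bp, with concentration set by A260. Shift of λmax (free vs bound) and % hypochromicity were recorded.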

The test system of data set [4] is Nucleic Acid. The data set can be described thus: Binding affinity to calf thymus DNA assessed as hypochromicity at 25 uM by UV-visible spectrophotometry. It is filed as nucleic-acid assay. The following applies: Bos taurus. The method in brief:
as §2

Data set [5] has as its system HL-60. As to the kind of experiment: Drug uptake in human HL60 cells at 5 uM after 4 hrs by Hoechst staining based fluorescence microscopy. The following applies: hl-60, 4 h. It is filed as ADME, cell-based. A digest of the protocol: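 HL-60 cells were exposed to 5 µM for 4 h at 37 °C, 5% CO₂, then washed in PBS. Intrinsic blue fluorescence was viewed by optical and fluorescence microscopy. Untreated control cells were stained with Hoechst 33342 (10 µM, 10 min).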

In data set [6] the test system is A2780. The data set can be described thus: Drug uptake in human A2780 cells at 5 uM after 4 hrs by Hoechst staining based fluorescence microscopy. It is filed as ADME, cell-based. To be noted: a2780, 4 h.
Data set [7] deals with Nucleic Acid. As to the kind of experiment: Ratio of proflavine K to compound K for calf thymus DNA by spectrofluorimetry based McGhee von Hippel method. Type of data set: nucleic-acid assay. To be noted: Bos taurus.
Data set [8] deals with HL-60. The data set can be described thus: Cytotoxicity against human HL60 cells after 48 hrs using trypan blue exclusion staining by DCC method. Type of data set: functional, cell-based. To be noted: HL-60, 48 h. The method in brief: (§3)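 For trypan blue dye-exclusion direct cell counting, HL-60 cells were seeded at 1 × 10⁵ cells/mL. Compound at 0–10 µM, or 1% DMSO control, was added after 24 h. Viable counts were taken after 24, 48 and 72 h. IC50 (50% inhibition of viability) came from growth curves, as mean ± S.D., n = 3.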

Data set [9] concerns L1210. The data set can be described thus: Cytotoxicity against mouse L1210 cells after 48 hrs by MTT assay. It is filed as functional, cell-based. The following applies: L1210, 48 h. A digest of the protocol:
as §1

Data set [10] deals with A2780. As to the kind of experiment: Cytotoxicity against human A2780 cells after 72 hrs by MTT assay. It is filed as functional, cell-based. The following applies: A2780, 72 h. The method in brief:
as §1

In data set [11] the test system is Nucleic Acid. As to the kind of experiment: Binding affinity to calf thymus DNA assessed as binding constant by spectrofluorimetry based McGhee von Hippel method. To be noted: Bos taurus. Type of data set: nucleic-acid assay. The method in brief: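 Fluorescence titration used compound at 26.7 µM in 0.01 M Tris buffer (pH 7.4, 24 °C). ctDNA was added stepwise from 0 to 32 µM bp at 2 µM intervals until spectra stopped changing. Excitation was 384 nm and emission was read at 410–470 nm. Binding constant K was derived by the McGhee–von Hippel method from Scatchard plot data.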

Data set [12] has as its system Nucleic Acid. As to the kind of experiment: Binding affinity to calf thymus DNA assessed as melting temperature at 5 uM at pH 7.1 by thermal denaturation assay. Type of data set: nucleic-acid assay. To be noted: Bos taurus.
The subject of data set [13] is HL-60. As to the kind of experiment: Cytotoxicity against human HL60 cells after 72 hrs by MTT assay. Type of data set: functional, cell-based. To be noted: HL-60, 72 h. The method in brief: as §1
Data set [14] concerns HL-60. As to the kind of experiment: Cytotoxicity against BSO pretreated human HL60 cells assessed as cell viability at 1.5 uM treated 6 hrs after BSO addition measured after 48 hrs by trypan blue exclusion assay. Type of data set: functional, cell-based. The method in brief:
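HL-60 cells were pretreated 6 h with L-buthionine-sulfoximine (10 µM), then exposed to 1.5, 3.0 or 1.0 µM compound for 48 h. Viable cells were counted by trypan blue staining and expressed as percentage of all cells.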

For data set [15], the system named is HL-60. The data set can be described thus: Decrease in intracellular glutathione level in human HL60 cells at 2 uM after 2 hrs by spectrophotometric analysis. Type of data set: functional, cell-based.
The subject of data set [16] is HL-60. As to the kind of experiment: Induction of necrosis in human HL60 cells assessed as cell shrinking at 5 uM after 24 hrs by propidium iodide staining based fluorescence microscopy. Type of data set: functional.
Data set [17] has as its system HL-60. As to the kind of experiment: Cytotoxicity against human HL60 cells after 72 hrs using trypan blue exclusion staining by DCC method. Type of data set: functional, cell-based. The following applies: HL-60, 72 h. The method in brief: as §3
In data set [18] the test system is Nucleic Acid. As to the kind of experiment: Ratio of acridine orange K to compound K for calf thymus DNA by spectrofluorimetry based McGhee von Hippel method. It is filed as nucleic-acid assay. The following applies: Bos taurus.
In data set [19] the test system is HL-60. As to the kind of experiment: Cytotoxicity against human HL60 cells after 48 hrs by MTT assay. Type of data set: functional, cell-based. To be noted: HL-60, 48 h. A digest of the protocol:
as §1

The subject of data set [20] is A2780. As to the kind of experiment: Cytotoxicity against human A2780 cells after 48 hrs by MTT assay. It is filed as functional, cell-based. To be noted: A2780, 48 h. The method in brief: as §1
Data set [21] deals with Nucleic Acid. As to the kind of experiment: Ratio of daunomycin K to compound K for calf thymus DNA by spectrofluorimetry based McGhee von Hippel method. It is filed as nucleic-acid assay. To be noted: Bos taurus.

Consider `CCC(C)N1C(=O)/C(=C/C(=O)OC)S/C1=N\c1c2ccccc2nc2ccccc12` (stereo unspecified), for which the half-maximal inhibitory concentration (IC50) in data set [1] was 7.5 µM; in [8], 2000 nM; in data set [9], 3.3 µM; in [10], 12.6 µM; in [13], 2100 nM; in data set [17], 1700 nM. In addition, the IC50 in data set [19] was 3.4 µM; in [20], 20.8 µM. In addition, the result in data set [2], in [3], in [14], in [15] and in [16] was Active. Moreover, the Activity in data set [4] turned out to be 26.3%. Moreover, the Drug uptake result in [5] and in data set [6] was “Active” each time. Also, the Ratio in [7], in [18] and in data set [21] was 10 throughout. Further, in data set [11], the K was 2.21 ×10⁶ /M. In addition, the Tm in [12] was determined as 75 °C.
